Non-standard residues stand in square brackets, D forms with d. Residues, ends and D or L forms follow the SMILES beside them. *: point of attachment. Bip = N[C@@H](Cc1ccc(-c2ccccc2)cc1)C(=O)O; Lys(Me3) = C[N+](C)(C)CCCC[C@H](N)C(=O)O; NHPhenethyl = c1ccc(CCN*)cc1
How the values were obtained:
[1] = system: Escherichia coli; test: Antimicrobial activity against Escherichia coli ATCC 25922 assessed as reduction in microbial growth incubated for 18 hrs by CLSI protocol based two fold serial dilution method; format: functional
[2] = system: Staphylococcus aureus; test: Antimicrobial activity against Staphylococcus aureus ATCC 29213 assessed as reduction in microbial growth incubated for 18 hrs by CLSI protocol based two fold serial dilution method; format: functional
[3] = system: Candida albicans; test: Antimicrobial activity against Candida albicans SC5314 assessed as reduction in microbial growth incubated for 48 hrs by CLSI protocol based broth microdilution method; format: functional
[4] = system: Cyberlindnera jadinii; test: Antimicrobial activity against clinical isolate Candida utilis SVB-Y1 assessed as reduction in microbial growth incubated for 48 hrs by CLSI protocol based broth microdilution method; format: functional; conditions: Williopsis jadinii
Method in brief: (§1)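 Clinical isolates of the fungi were subcultured from Auckland City Hospital. MICs were determined following Clinical and Laboratory Standards Institute recommended protocols.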

[5] = system: Aspergillus fumigatus; test: Antimicrobial activity against clinical isolate Aspergillus fumigatus SVB-F136 assessed as reduction in microbial growth incubated for 48 hrs by CLSI protocol based broth microdilution method; format: functional; method in brief: as §1
[6] = Hemolytic activity in human RBC assessed as hemolysis rate at 100 uM incubated for 45 mins by spectrophotometric assay relative to control; format: toxicity, cell-based, Erythrocyte; conditions: human red blood cells, read-out: Activity
Method in brief: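 Isolated, washed human erythrocytes were exposed to each compound at a single concentration of 100 μM. Percent hemolysis was recorded as a relative measure between compounds.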

[7] = Cytotoxicity against human HeLa cells assessed as reduction in cell viability incubated for 24 hrs by PrestoBlue assay; format: toxicity, cell-based
Method in brief: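 HeLa (human epithelial) cells were exposed to serial peptide dilutions from 1.4 to 87.5 μM for 24 h at 37 °C. Viability was read by PrestoBlue, and IC50 was taken from dose–response curves. There were two independent experiments, each in triplicate, reported as mean ± SD.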

[8] = Hemolytic activity in human RBC assessed as hemolysis rate incubated for 45 mins by spectrophotometric assay; format: toxicity, cell-based, Erythrocyte; conditions: human red blood cells

Row | MIC [1] [µM] | MIC [2] [µM] | MIC [3] [µM] | MIC [4] [µM] | MIC [5] [µM] | Compound | hemolysis at 0.75 h, 100 µM [6] [%] | IC50 at 24 h [7] [µM] | EC50 at 45 min [8] [µM]
1 | > 64 | > 64 | > 64 | 64 | > 64 | C[N+](C)(C)CCCC[C@H](NC(=O)[C@H](Cc1ccc(-c2ccccc2)cc1)NC(=O)[C@@H](N)CCCC[N+](C)(C)C)C(=O)NCCc1ccccc1 (H-[Lys(Me3)]-[Bip]-[Lys(Me3)]-NHPhenethyl) |  |  | 
2 | 16 | 4 |  |  |  | CC1(C)S[C@@H]2[C@H](NC(=O)[C@H](N)c3ccc(O)cc3)C(=O)N2[C@H]1C(=O)O [AMOXICILLIN] |  |  | 
3 | 16 | 8 | 2 | 2 | 16 | COc1c(Br)cc(CCNC(=O)[C@H](CCCNC(=N)N)NC(=O)[C@H](Cc2c[nH]c3cc(Br)ccc23)NC(=O)[C@@H](N)CCCNC(=N)N)cc1Br | 1.19 | > 87.5 | 
4 | 2 | 2 | 4 | 2 | 8 | CC(C)(C)c1cc(C(C)(C)C)c2[nH]c(C(C)(C)C)c(C[C@H](NC(=O)[C@@H](N)CCCNC(=N)N)C(=O)N[C@@H](CCCNC(=N)N)C(=O)NCCc3ccccc3)c2c1 [LTX-109] | 4.23 | 46.6 | 222
5 | > 64 | > 64 | > 64 | > 64 | > 64 | COc1c(Br)cc(C[C@H](NC(=O)[C@@H](N)CCCNC(=N)N)C(=O)N[C@@H](CCCNC(=N)N)C(=O)NCCc2c[nH]c3cc(Br)ccc23)cc1Br |  |  | 
6 | 16 | 8 | 4 | 4 | 16 | COc1c(Br)cc(-c2ccc(C[C@H](NC(=O)[C@@H](N)CCCNC(=N)N)C(=O)N[C@@H](CCCNC(=N)N)C(=O)NCCc3ccccc3)cc2)cc1Br | 1.38 | > 87.5 | 
7 | > 64 | 64 | > 64 | 32 | > 64 | COc1c(Br)cc(CCNC(=O)[C@H](CCCCN)NC(=O)[C@H](Cc2cc(Br)c(OC)c(Br)c2)NC(=O)[C@@H](N)CCCCN)cc1Br |  |  | 
8 | > 64 | > 64 | > 64 | > 64 | > 64 | C[N+](C)(C)CCCCC[C@H](N)C(=O)N[C@@H](Cc1ccc(-c2ccccc2)cc1)C(=O)N[C@@H](CCCNC(=N)N)C(=O)NCCc1ccccc1 |  |  | 
9 | > 64 | 32 | 2 | 2 | > 64 | COc1ccc(-c2ccc(C[C@H](NC(=O)[C@@H](N)CCCNC(=N)N)C(=O)N[C@@H](CCCNC(=N)N)C(=O)NCCc3ccccc3)cc2)cc1 | 0.4 | > 87.5 | 
10 | > 64 | > 64 | > 64 | > 64 | > 64 | C[N+](C)(C)CCCC[C@H](N)C(=O)N[C@@H](Cc1ccc(-c2ccccc2)cc1)C(=O)N[C@@H](CCCNC(=N)N)C(=O)NCCc1ccccc1 (H-[Lys(Me3)]-[Bip]-Arg-NHPhenethyl) |  |  | 
11 | > 64 | > 64 | > 64 | > 64 | > 64 | COc1c(Br)cc(C[C@H](NC(=O)CCCCC[N+](C)(C)C)C(=O)N[C@@H](CCCNC(=N)N)C(=O)NCCc2ccccc2)cc1Br |  |  | 
12 | 8 | 4 | 4 | 4 | 16 | COc1c(Br)cc(CCNC(=O)[C@H](CCCNC(=N)N)NC(=O)[C@H](Cc2ccc(-c3cc(Br)c(OC)c(Br)c3)cc2)NC(=O)[C@@H](N)CCCNC(=N)N)cc1Br | 1.62 | > 87.5 | 
13 | > 64 | > 64 | 16 | 8 | 64 | COc1c(Br)cc(C[C@H](NC(=O)[C@@H](N)CCCNC(=N)N)C(=O)N[C@@H](CCCNC(=N)N)C(=O)NCCc2ccccc2)cc1Br | 0.34 |  | 
14 | > 64 | > 64 | > 64 | > 64 | > 64 | N=C(N)NCCC[C@H](NC(=O)[C@H](Cc1ccccc1)NC(=O)[C@@H](N)CCCNC(=N)N)C(=O)NCCc1ccccc1 (H-Arg-Phe-Arg-NHPhenethyl) | 0.33 |  | 
15 | > 64 | > 64 | > 64 | 64 | ≥ 64 | N=C(N)NCCC[C@H](NC(=O)[C@H](Cc1ccc(-c2cc(Br)c(O)c(Br)c2)cc1)NC(=O)[C@@H](N)CCCNC(=N)N)C(=O)NCCc1cc(Br)c(O)c(Br)c1 |  |  | 
16 | > 64 | 64 | 8 | 8 | 64 | COc1c(Br)cc(CCNC(=O)[C@H](CCCNC(=N)N)NC(=O)[C@H](Cc2c[nH]c3ccccc23)NC(=O)[C@@H](N)CCCNC(=N)N)cc1Br | 0.35 |  | 
17 | > 64 | > 64 | 32 | 4 | > 64 | COc1ccc(CCNC(=O)[C@H](CCCNC(=N)N)NC(=O)[C@H](Cc2ccc(-c3ccc(OC)c(Br)c3)cc2)NC(=O)[C@@H](N)CCCNC(=N)N)cc1Br | 0.29 |  | 
18 | > 64 | > 64 | > 64 | > 64 | > 64 | C[N+](C)(C)CCCC[C@H](NC(=O)[C@H](Cc1ccc(-c2ccccc2)cc1)NC(=O)[C@@H](N)CCCNC(=N)N)C(=O)NCCc1ccccc1 (H-Arg-[Bip]-[Lys(Me3)]-NHPhenethyl) |  |  | 
19 | 0.0625 | > 64 |  |  |  | POLYMYXIN B |  |  | 

Row | Compound | MIC [1] [µM] | MIC [2] [µM] | MIC [3] [µM] | MIC [4] [µM] | MIC [5] [µM] | hemolysis at 0.75 h, 100 µM [6] [%] | IC50 at 24 h [7] [µM] | EC50 at 45 min [8] [µM]
20 | N=C(N)NCCC[C@H](NC(=O)[C@H](Cc1c[nH]c2cc(Br)ccc12)NC(=O)[C@@H](N)CCCNC(=N)N)C(=O)NCCc1ccccc1 | > 64 | > 64 | 16 | 8 | > 64 | 0.29 | > 87.5 | 
21 | N=C(N)NCCC[C@H](NC(=O)[C@@H](Cc1c[nH]c2cc(Br)ccc12)NC(=O)[C@@H](N)CCCNC(=N)N)C(=O)NCCc1ccccc1 | > 64 | > 64 | > 64 | 16 | > 64 | 0.27 |  | 
22 | C[C@@H]1[C@H](O)[C@@H](C)/C=C/C=C/C=C/C=C/C=C/C=C/C=C/[C@H](O[C@@H]2O[C@H](C)[C@@H](O)[C@H](N)[C@@H]2O)C[C@@H]2O[C@](O)(C[C@@H](O)C[C@@H](O)[C@H](O)CC[C@@H](O)C[C@@H](O)CC(=O)O[C@H]1C)C[C@H](O)[C@H]2C(=O)O [AMPHOTERICIN B] |  |  | 1 | 2 | 4 |  |  | 
